Experimental data collected from several papers.
Protocols differ between the studies behind these lines. Converted amounts (≈) assume the structure as drawn.
Organism: Nakaseomyces glabratus

CCCCCCCCCCCCN1CCNCC1 gave an MIC of 1.95 µg/mL (≈ 7.66 µM) (microbial growth; broth dilution; ATCC2001; 48 h).
The IC50 of CCOC(=O)c1nc2ccccc2c(=O)n1Cc1cn(-c2ccccc2[N+](=O)[O-])nn1 is reported as 272 µg/mL (≈ 648 µM) (microbial growth; broth dilution; ATCC90030; 24 h).
CCCCCCCCOc1c(OC)cc(NC(C)CCCNC(=O)C2CCCN2)c2nc(C(C)(C)C)ccc12 (centres unmarked) has an MFC of 20 µg/mL (≈ 37 µM) (microbial killing; ATCC90030).
CC[C@H](C)C[C@H](C)CCCCCCCCC(=O)N[C@H]1C[C@@H](O)[C@@H](NCCN)NC(=O)[C@@H]2[C@@H](O)CCN2C(=O)[C@H]([C@H](O)CCN)NC(=O)[C@H]([C@H](O)[C@@H](O)c2ccc(O)cc2)NC(=O)[C@@H]2C[C@@H](O)CN2C(=O)[C@H]([C@@H](C)O)NC1=O gave an MIC of 0.06 µg/mL (≈ 0.0549 µM) (microbial growth; broth dilution; ATCC2001; 48 h).
CCCCCCOc1c(OC)cc(NC(C)CCCN)c2nc(C(C)(C)C)ccc12 (centres unmarked) has an IC50 of 11.5 µg/mL (≈ 27.6 µM) (microbial growth; ATCC90030).
The IC50 of O=C(O)c1nc2ccccc2c(=O)n1Cc1cn(-c2cccc([N+](=O)[O-])c2)nn1 is reported as 487 µg/mL (≈ 1240 µM) (microbial growth; broth dilution; ATCC90030; 24 h).
With CCCCCCOc1c(OC)cc(NC(C)CCCNC(=O)C(N)Cc2cnc[nH]2)c2nc(C(C)(C)C)ccc12 (centres unmarked) the IC50 was 19.2 µg/mL (≈ 34.8 µM) (microbial growth; ATCC90030).
CCCCCCCCCN1CCNCC1 has an MIC of 31.3 µg/mL (≈ 147 µM) (microbial growth; broth dilution; ATCC2001; 48 h).
OC(Cn1cncn1)(Cn1cncn1)c1ccc(F)cc1F gave an MFC of over 64 µg/mL (microbial killing; ATCC1182).
C=CCCCCCCCCCCCC(O)CC(O)CO (centres unmarked) gave an IC50 of over 200 µg/mL (microbial growth; broth dilution; ATCC90030).
CCCCCCCCCCCCCCN1CCOCC1 has an MIC of over 31.3 µg/mL (microbial growth; broth dilution; ATCC2001; 48 h).
For O=C(O)c1nc2ccccc2c(=O)n1Cc1cn(-c2ccc([N+](=O)[O-])cc2)nn1, the IC50 was 432 µg/mL (≈ 1100 µM) (microbial growth; broth dilution; ATCC90030; 24 h).
With CCCCCCCOc1c(OC)cc(NC(C)CCCN)c2nc(C(C)(C)C)cc(C)c12 (centres unmarked) the IC50 was 4.3 µg/mL (≈ 9.69 µM) (microbial growth; ATCC90030).
With O=C(O)c1nc2ccccc2c(=O)n1Cc1cn(-c2ccc(Cl)cc2)nn1 the IC50 was 517 µg/mL (≈ 1350 µM) (microbial growth; broth dilution; ATCC90030; 24 h).
CCCCCCCCCCCN1CCN(CC(O)(Cn2cncn2)c2ccc(F)cc2F)CC1 (centres unmarked) has an MIC of 3.9 µg/mL (≈ 8.17 µM) (microbial growth; broth dilution; ATCC2001; 48 h).
CCOC(=O)c1nc2ccccc2c(=O)n1Cc1cn(-c2ccc([N+](=O)[O-])cc2)nn1 has an IC50 of 316 µg/mL (≈ 751 µM) (microbial growth; broth dilution; ATCC90030; 24 h).
For C[C@@H]1[C@H](O)[C@@H](C)/C=C/C=C/C=C/C=C/C=C/C=C/C=C/[C@H](O[C@@H]2O[C@H](C)[C@@H](O)[C@H](N)[C@@H]2O)C[C@@H]2O[C@](O)(C[C@@H](O)C[C@@H](O)[C@H](O)CC[C@@H](O)C[C@@H](O)CC(=O)O[C@H]1C)C[C@H](O)[C@H]2C(=O)O, the MFC was 1.25 µg/mL (≈ 1.35 µM) (microbial killing; ATCC90030).
With OC(Cn1cncn1)(Cn1cncn1)c1ccc(F)cc1F the MIC90 was 16 µg/mL (≈ 52.2 µM) (microbial growth; broth dilution; 24 h).
With CCCCCOc1c(OC)cc(NC(C)CCCNC(=O)C(N)CCCNC(=N)N)c2nc(C(C)(C)C)ccc12 (centres unmarked) the IC50 was 19.1 µg/mL (≈ 34.2 µM) (microbial growth; ATCC90030).
With COc1ccc(-c2cc(OC)cc(C(C)C#Cc3c(C)nc(N)nc3N)c2)cc1 (centres unmarked) the MIC was 3.1 µg/mL (≈ 7.98 µM) (microbial growth; resazurin).
